Reference: article PMC6335142 (Korean Journal for Food Science of Animal Resources, 2018)
Marks after values point to notes of the source that are not given here. Where no end group is shown, it is not given here.

Legend:
[1] = system: ERK, JNK and p38 MAP kinase; experiment: Western blot of MAP kinase; type: cell-based, human; conditions: 24 h, HCT116 cells
How it was run: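 HCT116 cells seeded at 2×10^5 cells/well, incubated overnight at 37℃, then given peptide at varying concentrations for 24 h. Cells washed in dPBS and lysed on ice in pH 8.0 NaCl/Tris/NP40 buffer with protease inhibitors. 15 μg protein run on 10% SDS-PAGE and blotted to PVDF, blocked in 5% BSA. Blots probed overnight at 4℃ with total and phospho ERK, JNK, p38 and β-actin antibodies (1:200), then HRP secondary. Detection by ECL chemiluminescence.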

HCT116 cells = experiment: MTT cell viability / proliferation assay in HCT116 cells; type: cell-based, human; conditions: 24 h
How it was run: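 HCT116 cells grown in RPMI1640 with 10% FBS and 1% antibiotics at 37℃, 5% CO2, then seeded at 2×10^4 cells/well and left 24 h. Peptide added at 0–250 μg/mL for 24 h. MTT was added to a final 0.5 mg/mL for 4 h, and the formazan was dissolved in DMSO and read at 540 nm. Data given as means and SEM, with GLM ANOVA and Tukey test, p<0.05.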

[2] = Oxygen radical absorbance capacity; type: biochemical
How it was run: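 Sample or trolox standard mixed with 80 nM fluorescein and held 15 min at 37℃, then 150 mM AAPH added. Fluorescence (ex 480, em 520 nm) recorded every minute at 37℃. Net AUC was converted through a trolox regression and reported as μmol trolox equivalent. RP-HPLC fractions (C18, 0–40% acetonitrile in 0.1% TFA, 215 nm) were lyophilized and taken up in 75 mM phosphate buffer. Values given as means and SEM with Tukey test.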

For “CCCCSVQK (cysteine pairing not given here) [P3]”, the p38 phosphorylation ([1]; 0, 50, 100 and 250 μg/mL) was “significantly phosphorylated by P3 with dose dependent”, the ERK phosphorylation ([1]; 50 μg/mL) was “activated” and the JNK phosphorylation ([1]; 100 and 250 μg/mL) was “significantly activated”. For the same sequence, the “Growth of HCT116 cells” value (HCT116 cells; 0–250 μg/mL) was “inhibited the growth of HCT116 cells in a dose-dependent manner”, the “Inhibition of HCT116 cell proliferation” value (HCT116 cells; 250 μg/mL) was 25.24% and the “Inhibition of HCT116 cells (as printed in results text)” value (HCT116 cells; 250 μg/mL, vs control) was 74.76%. For the same sequence, the “ORAC value of RP-HPLC fraction” value ([2]; each 2-mL fraction lyophilized and re-dissolved in 0.5 mL 75 mM phosphate buffer) was 94.21 μmol of TE and the ORAC ([2]; fluorescein 80 nM, AAPH 150 mM, 37℃, trolox standard, means, SEM 4.662) was 202.66^a µM TE/g of dry matter.
